Experimental data taken from ChEMBL document CHEMBL3124924, “Bifunctional ethyl 2-amino-4-methylthiazole-5-carboxylate derivatives: synthesis and in vitro biological evaluation as antimicrobial and anticancer agents” (2014).
Converted amounts (≈) assume the structure as drawn. The source made the active and inactive calls. The calls are words filed in the database; no cut-off is given here.

The compounds below were run on U-251 (assay: Cytotoxicity against human U251 cells assessed as growth inhibition at 10 uM after 48 hrs by SRB assay). Conditions: U-251, 48 h, read-out: GI.
Format: functional
Outline: (§1)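 NCI-60 one-dose primary screen run by the NCI Drug Evaluation Branch across the full 60-line panel. Single high-dose treatment with 48 h continuous drug exposure. Cell growth estimated by sulforhodamine B protein staining. Results given as percent growth of treated cells and expressed as percentage growth inhibition.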

Structure (SMILES)	inhibition of growth at 10 µM [%]
Cc1nc(N)sc1C(=O)Nc1ccc(F)cc1	5.77

What follows are compounds tested on CCRF-CEM (assay: Cytotoxicity against human CCRF-CEM cells assessed as growth inhibition at 10 uM after 48 hrs by SRB assay). Conditions: read-out: GI.
Format: functional
Outline: as §1

Structure (SMILES)	inhibition of growth at 10 µM [%]
Cc1nc(N)sc1C(=O)Nc1ccc(F)cc1	< 10

What follows are compounds tested on HT-29 (assay: Cytotoxicity against human HT-29 cells assessed as growth inhibition at 10 uM after 48 hrs by SRB assay). Conditions: HT-29, 48 h, read-out: GI.
Format: functional
Outline: as §1

Structure (SMILES)	inhibition of growth at 10 µM [%]
Cc1nc(N)sc1C(=O)Nc1ccc(F)cc1	< 10

Each compound was assayed on K562 (assay: Cytotoxicity against human K562 cells assessed as growth inhibition at 10 uM after 48 hrs by SRB assay). Conditions: K562, 48 h, read-out: GI.
Format: functional
Outline: as §1

Structure (SMILES)	inhibition of growth at 10 µM [%]
Cc1nc(N)sc1C(=O)Nc1ccc(F)cc1	< 10

These compounds were tested on HCT-15 (assay: Cytotoxicity against human HCT15 cells assessed as growth inhibition at 10 uM after 48 hrs by SRB assay). Conditions: HCT-15, 48 h, read-out: GI.
Format: functional
Outline: as §1

Structure (SMILES)	inhibition of growth at 10 µM [%]
Cc1nc(N)sc1C(=O)Nc1ccc(F)cc1	< 10

The compounds below were run on SW-620 (assay: Cytotoxicity against human SW620 cells assessed as growth inhibition at 10 uM after 48 hrs by SRB assay). Conditions: SW-620, 48 h, read-out: GI.
Format: functional
Outline: as §1

Structure (SMILES)	inhibition of growth at 10 µM [%]
Cc1nc(N)sc1C(=O)Nc1ccc(F)cc1	< 10

The compounds below were run on Staphylococcus aureus (assay: Antibacterial activity against Staphylococcus aureus ATCC 6538 assessed as growth inhibition after 48 hrs by two-fold serial dilution assay). Conditions: ATCC 6538, 48 h.
Format: functional
Outline: (§2)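 Twofold serial broth dilution run on compounds giving inhibition zones of 13 mm or more. Organisms pre-grown in suitable broth at 37 °C, 24 h for bacteria and 48 h for fungi. Dilution series 200, 100, 50, 25, 12.5, 6.25. Each 5 mL tube inoculated with 0.1 mL and incubated 37 °C for 48 h. Tubes scored for presence or absence of growth.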

Structure (SMILES)	MIC [µg/mL]
Cc1nc(N)sc1C(=O)Nc1ccc(F)cc1	12.5 (≈ 49.7 µM)

Each compound was assayed on HCT-116 (assay: Cytotoxicity against human HCT116 cells assessed as growth inhibition at 10 uM after 48 hrs by SRB assay). Conditions: HCT-116, 48 h, read-out: GI.
Format: functional
Outline: as §1

Structure (SMILES)	inhibition of growth at 10 µM [%]
Cc1nc(N)sc1C(=O)Nc1ccc(F)cc1	< 10

Each compound was assayed on Bacillus spizizenii (assay: Antibacterial activity against Bacillus subtilis ATCC 6633 assessed as growth inhibition after 48 hrs by two-fold serial dilution assay). Conditions: ATCC 6633, 48 h.
Format: functional
Outline: as §2

Structure (SMILES)	MIC [µg/mL]
Cc1nc(N)sc1C(=O)Nc1ccc(F)cc1	25 (≈ 99.5 µM)

What follows are compounds tested on Candida albicans (assay: Antifungal activity against Candida albicans ATCC 10231 assessed as growth inhibition at 1 mg/mL after 48 hrs by agar-cup diffusion method). Conditions: ATCC 10231, 48 h, read-out: DIZ.
Format: functional
Outline: (§3)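 Agar-cup diffusion: 1 mL of 6 h broth culture seeded per 100 mL molten sterile agar at 45 °C and poured into plates. 8 mm cups cut, each filled with 0.1 mL of 1 mg/mL test solution. Incubated 37 °C for 24 h, 48 h for C. albicans. DMSO control per organism. Inhibition zone diameter in mm, mean of three measurements.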

Structure (SMILES)	zone of inhibition at 1000 µg/mL [mm]
Cc1nc(N)sc1C(=O)Nc1ccc(F)cc1	> 13

These compounds were tested on NCI-H226 (assay: Cytotoxicity against human NCI-H226 cells assessed as growth inhibition at 10 uM after 48 hrs by SRB assay). Conditions: NCI-H226, 48 h, read-out: GI.
Format: functional
Outline: as §1

Structure (SMILES)	inhibition of growth at 10 µM [%]
Cc1nc(N)sc1C(=O)Nc1ccc(F)cc1	5.62

The compounds below were run on Escherichia coli (assay: Antibacterial activity against Escherichia coli ATCC 25922 assessed as growth inhibition at 1 mg/mL after 24 hrs by agar-cup diffusion method). Conditions: ATCC 25922, 24 h, read-out: DIZ.
Format: functional
Outline: as §3

Structure (SMILES)	zone of inhibition at 1000 µg/mL [mm]
Cc1nc(N)sc1C(=O)Nc1ccc(F)cc1	> 13

Each compound was assayed on SK-MEL-2 (assay: Cytotoxicity against human SK-MEL-2 cells assessed as growth inhibition at 10 uM after 48 hrs by SRB assay). Conditions: SK-MEL-2, 48 h, read-out: GI.
Format: functional
Outline: as §1

Structure (SMILES)	inhibition of growth at 10 µM [%]
Cc1nc(N)sc1C(=O)Nc1ccc(F)cc1	67.3

These compounds were tested on MDA-MB-468 (assay: Cytotoxicity against human MDA-MB-468 cells assessed as growth inhibition at 10 uM after 48 hrs by SRB assay). Conditions: MDA-MB-468, 48 h, read-out: GI.
Format: functional
Outline: as §1

Structure (SMILES)	inhibition of growth at 10 µM [%]
Cc1nc(N)sc1C(=O)Nc1ccc(F)cc1	9.63

Each compound was assayed on Escherichia coli (assay: Bactericidal activity against Escherichia coli ATCC 25922 after 18 hrs). Conditions: ATCC 25922, 18 h.
Format: functional
Outline: (§4)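 Continuation of the broth-dilution MIC test. A loopful from each tube without visible growth spread on a quarter of a Mueller-Hinton agar plate and incubated 18 h. Lowest concentration giving no growth on subculture taken as the MBC.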

Structure (SMILES)	MBC [µg/mL]
Cc1nc(N)sc1C(=O)Nc1ccc(F)cc1	100 (≈ 398 µM)

These compounds were tested on Bacillus spizizenii (assay: Bactericidal activity against Bacillus subtilis ATCC 6633 after 18 hrs). Conditions: ATCC 6633, 18 h.
Format: functional
Outline: as §4

Structure (SMILES)	MBC [µg/mL]
Cc1nc(N)sc1C(=O)Nc1ccc(F)cc1	50 (≈ 199 µM)

Each compound was assayed on UACC-62 (assay: Cytotoxicity against human UACC62 cells assessed as growth inhibition at 10 uM after 48 hrs by SRB assay). Conditions: UACC-62, 48 h, read-out: GI.
Format: functional
Outline: as §1

Structure (SMILES)	inhibition of growth at 10 µM [%]
Cc1nc(N)sc1C(=O)Nc1ccc(F)cc1	3.24

These compounds were tested on LOX IMVI (assay: Cytotoxicity against human LOXIMVI cells assessed as growth inhibition at 10 uM after 48 hrs by SRB assay). Conditions: read-out: GI.
Format: functional
Outline: as §1

Structure (SMILES)	inhibition of growth at 10 µM [%]
Cc1nc(N)sc1C(=O)Nc1ccc(F)cc1	< 10

Each compound was assayed on PC-3 (assay: Cytotoxicity against human PC3 cells assessed as growth inhibition at 10 uM after 48 hrs by SRB assay). Conditions: PC-3, 48 h, read-out: GI.
Format: functional
Outline: as §1

Structure (SMILES)	inhibition of growth at 10 µM [%]
Cc1nc(N)sc1C(=O)Nc1ccc(F)cc1	< 10

Each compound was assayed on HCC 2998 (assay: Cytotoxicity against human HCC2998 cells assessed as growth inhibition at 10 uM after 48 hrs by SRB assay). Conditions: HCC 2998, 48 h, read-out: GI.
Format: functional
Outline: as §1

Structure (SMILES)	inhibition of growth at 10 µM [%]
Cc1nc(N)sc1C(=O)Nc1ccc(F)cc1	11.8

These compounds were tested on NCI-H522 (assay: Cytotoxicity against human NCI-H522 cells assessed as growth inhibition at 10 uM after 48 hrs by SRB assay). Conditions: NCI-H522, 48 h, read-out: GI.
Format: functional
Outline: as §1

Structure (SMILES)	inhibition of growth at 10 µM [%]
Cc1nc(N)sc1C(=O)Nc1ccc(F)cc1	9.55

The compounds below were run on SR (assay: Cytotoxicity against human SR cells assessed as growth inhibition at 10 uM after 48 hrs by SRB assay). Conditions: read-out: GI.
Format: functional
Outline: as §1

Structure (SMILES)	inhibition of growth at 10 µM [%]
Cc1nc(N)sc1C(=O)Nc1ccc(F)cc1	< 10

Each compound was assayed on RPMI-8226 (assay: Cytotoxicity against human RPMI8226 cells assessed as growth inhibition at 10 uM after 48 hrs by SRB assay). Conditions: RPMI-8226, 48 h, read-out: GI.
Format: functional
Outline: as §1

Structure (SMILES)	inhibition of growth at 10 µM [%]
Cc1nc(N)sc1C(=O)Nc1ccc(F)cc1	< 10

These compounds were tested on Pseudomonas aeruginosa (assay: Antibacterial activity against Pseudomonas aeruginosa ATCC 27853 assessed as growth inhibition at 1 mg/mL after 24 hrs by agar-cup diffusion method). Conditions: ATCC 27853, 24 h, read-out: DIZ.
Format: functional
Outline: as §3

Structure (SMILES)	zone of inhibition at 1000 µg/mL [mm]
Cc1nc(N)sc1C(=O)Nc1ccc(F)cc1	> 13

These compounds were tested on SN12C (assay: Cytotoxicity against human SN12C cells assessed as growth inhibition at 10 uM after 48 hrs by SRB assay). Conditions: read-out: GI.
Format: functional
Outline: as §1

Structure (SMILES)	inhibition of growth at 10 µM [%]
Cc1nc(N)sc1C(=O)Nc1ccc(F)cc1	3.01

The compounds below were run on SF-268 (assay: Cytotoxicity against human SF268 cells assessed as growth inhibition at 10 uM after 48 hrs by SRB assay). Conditions: SF-268, 48 h, read-out: GI.
Format: functional
Outline: as §1

Structure (SMILES)	inhibition of growth at 10 µM [%]
Cc1nc(N)sc1C(=O)Nc1ccc(F)cc1	< 10

Each compound was assayed on Staphylococcus aureus (assay: Bactericidal activity against Staphylococcus aureus ATCC 6538 after 18 hrs). Conditions: ATCC 6538, 18 h.
Format: functional
Outline: as §4

Structure (SMILES)	MBC [µg/mL]
Cc1nc(N)sc1C(=O)Nc1ccc(F)cc1	25 (≈ 99.5 µM)

What follows are compounds tested on IGROV-1 (assay: Cytotoxicity against human IGROV1 cells assessed as growth inhibition at 10 uM after 48 hrs by SRB assay). Conditions: IGROV-1, 48 h, read-out: GI.
Format: functional
Outline: as §1

Structure (SMILES)	inhibition of growth at 10 µM [%]
Cc1nc(N)sc1C(=O)Nc1ccc(F)cc1	< 10

These compounds were tested on T47D (assay: Cytotoxicity against human T47D cells assessed as growth inhibition at 10 uM after 48 hrs by SRB assay). Conditions: read-out: GI.
Format: functional
Outline: as §1

Structure (SMILES)	inhibition of growth at 10 µM [%]
Cc1nc(N)sc1C(=O)Nc1ccc(F)cc1	< 10

What follows are compounds tested on Staphylococcus aureus (assay: Antibacterial activity against Staphylococcus aureus ATCC 6538 assessed as growth inhibition at 1 mg/mL after 24 hrs by agar-cup diffusion method). Conditions: ATCC 6538, 24 h, read-out: DIZ.
Format: functional
Outline: as §3

Structure (SMILES)	zone of inhibition at 1000 µg/mL [mm]
Cc1nc(N)sc1C(=O)Nc1ccc(F)cc1	> 13

These compounds were tested on Aspergillus niger (assay: Antifungal activity against Aspergillus niger assessed as growth inhibition at 1 mg/mL after 24 hrs by agar-cup diffusion method). Conditions: not given.
Format: functional, organism-based
Outline: as §3

Structure (SMILES)	growth inhibition (GI)
Cc1nc(N)sc1C(=O)Nc1ccc(F)cc1	inactive
